Entries after “also recorded” stand apart in the source; their conditions may differ.
What was measured:
[1] = system: clathrin mediated endocytosis / LRP-1 in NRK cells; test: Inhibition of clathrin/LRP-1 mediated endocytosis of 33mer and α2M in NRK cells; format: cell-based, rat; conditions: for inhibition of large endocytic puncta (33mer + α2M): 12.5 mM MβCD, 20 μM Dyno-4a, 25 μM Pitstop
Procedure, shortened: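 Clathrin-endocytosis inhibitors used on NRK cells: MβCD 12.5 mM, Dyno-4a 20 μM, Pitstop 25 μM; Pitstop added 30 min before the other treatments. Then labelled α2M and Cy5-33mer for 1.5 h, HBSS washes, 2% PFA fix, DAPI, confocal for large double-labelled puncta.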

[2] = system: NRK cells; test: Endocytosis of fluorescent α2M in NRK cells with TG2 inhibitors or substrates; format: cell-based, rat
Procedure, shortened: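 Rat NRK cells kept in DMEM, split 1:4 to 1:10 every 2-4 days, and imaged as adherent cultures. Small-molecule inhibitors go on 30 min ahead of other additions. Recombinant α2M is purified from culture supernatant by zinc-affinity chromatography and then SEC. After 1.5 h, cells are washed 3× in HBSS, fixed in 2% PFA/PBS for 10 min at RT, DAPI-stained, and imaged by confocal microscopy under low light.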

[3] = molecular target: T1, human TG2 (Homo sapiens, UniProt P21980); test: TG2 steady-state kinetics of substrates, wild-type TG2 ± α2M and vs pH; format: biochemical; conditions: for kcat: 200 mM MOPS pH 7.2, 5 mM CaCl2, 25 °C, 1 μM TG2, triplicate
T1 sequence (P21980 1-687): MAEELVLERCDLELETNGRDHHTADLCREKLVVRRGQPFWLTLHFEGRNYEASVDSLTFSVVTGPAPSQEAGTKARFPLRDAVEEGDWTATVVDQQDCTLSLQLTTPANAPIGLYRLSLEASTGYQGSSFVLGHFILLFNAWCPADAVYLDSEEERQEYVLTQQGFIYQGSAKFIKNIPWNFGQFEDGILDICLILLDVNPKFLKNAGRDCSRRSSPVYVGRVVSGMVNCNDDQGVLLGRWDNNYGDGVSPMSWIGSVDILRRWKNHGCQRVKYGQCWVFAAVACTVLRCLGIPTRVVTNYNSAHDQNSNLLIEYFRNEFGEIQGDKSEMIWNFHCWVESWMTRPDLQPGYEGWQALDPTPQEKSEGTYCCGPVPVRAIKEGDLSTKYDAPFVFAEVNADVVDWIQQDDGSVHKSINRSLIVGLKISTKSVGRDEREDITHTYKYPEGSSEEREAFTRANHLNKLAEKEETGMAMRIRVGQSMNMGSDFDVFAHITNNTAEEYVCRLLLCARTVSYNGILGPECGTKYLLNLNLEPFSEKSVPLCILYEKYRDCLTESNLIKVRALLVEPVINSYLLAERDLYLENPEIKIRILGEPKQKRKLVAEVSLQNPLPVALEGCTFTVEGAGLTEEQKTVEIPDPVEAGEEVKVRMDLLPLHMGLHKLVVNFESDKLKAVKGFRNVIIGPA
Procedure, shortened: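 His6-tagged human TG2 from E. coli BL21(DE3) was purified by Ni-NTA and anion exchange, reduced, and desalted into PBS. It was assayed at 1 μM final, ± recombinant human α2M (Expi293F-expressed), with GDH/α-ketoglutarate/NADH coupling in 200 mM MOPS pH 7.2 with 5 mM CaCl2. Substrate was Ac-PQLPF-NH2 unless otherwise specified. Absorbance at 340 nm was followed for 60 min at 25 °C. Steady-state rates came from linear progress-curve slopes; triplicate.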

[4] = molecular target: T2, TG2 derivative lacking the C-terminal β-barrel domain (Homo sapiens, UniProt P21980); test: Kinetics of truncated TG2 lacking the C-terminal β-barrel domain; format: biochemical; conditions: pH 7.2, 25 °C, triplicate
T2 sequence (P21980 1-586): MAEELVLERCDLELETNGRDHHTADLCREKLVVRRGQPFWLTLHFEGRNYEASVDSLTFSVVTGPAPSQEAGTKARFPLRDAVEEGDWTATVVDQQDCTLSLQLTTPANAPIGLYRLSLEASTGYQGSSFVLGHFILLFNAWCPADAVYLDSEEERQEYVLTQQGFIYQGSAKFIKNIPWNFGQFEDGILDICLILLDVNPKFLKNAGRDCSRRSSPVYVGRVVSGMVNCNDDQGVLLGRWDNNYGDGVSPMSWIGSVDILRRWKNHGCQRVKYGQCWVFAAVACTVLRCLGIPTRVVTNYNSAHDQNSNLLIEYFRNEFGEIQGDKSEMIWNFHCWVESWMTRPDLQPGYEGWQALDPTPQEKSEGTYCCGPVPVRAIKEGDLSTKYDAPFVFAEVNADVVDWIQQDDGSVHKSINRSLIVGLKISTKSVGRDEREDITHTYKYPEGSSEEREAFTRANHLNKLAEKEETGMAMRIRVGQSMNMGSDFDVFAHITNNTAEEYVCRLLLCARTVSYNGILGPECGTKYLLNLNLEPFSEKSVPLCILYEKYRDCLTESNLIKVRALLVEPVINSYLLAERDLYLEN
Procedure, shortened: (§1)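 Truncated human TG2 constructs with N-terminal His tags (residues 1-586 lacking β2; residues 1-460 lacking β1 and β2) were expressed in Rosetta2 E. coli and purified by Ni, anion exchange and SEC. The assay was GDH-coupled: 200 mM MOPS pH 7.2, 5 mM CaCl2, 10 mM α-ketoglutarate, 18 U/mL GDH, 0.5 mM NADH and Ac-PQLPF-NH2. Reduced enzyme was at 1 μM final, ± Expi293F-expressed human α2M. NADH loss was read at 340 nm for 60 min at 25 °C. Rates came from linear slopes; triplicate.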

[5] = molecular target: T3, TG2 derivative harboring the N-terminal and catalytic domains but lacking both β-barrel domains (Homo sapiens, UniProt P21980); test: Kinetics of truncated TG2 lacking both β-barrel domains; format: biochemical; conditions: pH 7.2, 25 °C, triplicate
T3 sequence (P21980 1-460): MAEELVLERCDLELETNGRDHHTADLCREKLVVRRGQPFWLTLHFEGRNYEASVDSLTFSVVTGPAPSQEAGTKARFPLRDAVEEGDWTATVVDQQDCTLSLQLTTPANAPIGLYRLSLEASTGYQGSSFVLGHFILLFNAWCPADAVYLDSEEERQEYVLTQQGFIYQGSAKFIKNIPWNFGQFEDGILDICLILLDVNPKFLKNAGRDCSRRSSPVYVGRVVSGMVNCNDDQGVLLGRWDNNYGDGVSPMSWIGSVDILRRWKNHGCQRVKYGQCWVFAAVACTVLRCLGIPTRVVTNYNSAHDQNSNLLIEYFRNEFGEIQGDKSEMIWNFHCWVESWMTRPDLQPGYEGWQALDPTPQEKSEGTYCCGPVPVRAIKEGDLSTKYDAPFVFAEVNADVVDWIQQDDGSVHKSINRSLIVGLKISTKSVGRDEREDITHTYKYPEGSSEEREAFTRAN
Procedure, shortened: as §1

[6] = system: wild-type BMDCs; test: Uptake by BMDCs from wild-type mice; format: cell-based, mouse
Procedure, shortened: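 Bone marrow flushed from tibia and femur of female C57BL6 or TG2-knockout mice, red cells removed. Cells seeded at 2x10^6 per 10-cm dish in RPMI/10% FBS with 10 ng/mL GM-CSF, fed on days 3 and 6, suspension cells harvested day 8. Probed with HB230 or Cy5-33mer; confocal, DAPI counterstain.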

[7] = system: wild-type bone marrow derived macrophages (BMM); test: Uptake by bone marrow derived macrophages from wild-type mice; format: cell-based, mouse; conditions: ± α2M; triplicates
Procedure, shortened: (§2)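 Bone marrow from female C57BL6 or TG2-knockout mice, red cells removed, plated at 8x10^6 cells in RPMI/10% FBS with 20 ng/mL M-CSF. Fed on days 2 and 4, adherent cells harvested with 5 mM EDTA on day 5. Cy5-33mer uptake imaged by confocal; triplicates, mean ± SD.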

[8] = system: TG2-knockout BMM; test: Uptake by bone marrow derived macrophages from TG2-knockout mice; format: cell-based, mouse; conditions: triplicates
Procedure, shortened: as §2

[9] = system: 9022 cells (HLA-DQ2 homozygous B-cell line); test: Cell surface presentation by HLA-DQ2 expressing 9022 B cells; format: cell-based, human; conditions: 20 min prior to α2M and 33mer
Procedure, shortened: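 EBV-immortalised HLA-DQ2-homozygous B cells in RPMI with 10% FBS and 1% PenStrep, pelleted, resuspended and left 20 min at 37 °C to adhere on poly-L-lysine-coated glass. Cy5-33mer, α2M and 100 nM recombinant human TG2 (E. coli, His6) added for 2.5 h. Anti-HLA-DQ2 (1:50) then Alexa 488 secondary, each 20 min on ice, fixed, DAPI, confocal. Cells with surface HLA-DQ2/Cy5 overlay scored; 2-4 frames of 3-6 replicates.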

[10] = system: wild-type MEFs; test: Labeling of wild-type MEFs by TG2 activity probes; format: cell-based, mouse; conditions: for labeling/staining pattern: 1 μM HB230 (3 h) with 10 μM TRX, 5BP at 100 μM
Procedure, shortened: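 MEFs were grown in DMEM and seeded on glass-bottom plates for 3 days. TG2-knockout controls were E14.5 MEFs immortalised with SV40 large T. Media were replaced, then probe was added with recombinant human TRX for the whole 3 h treatment. Cells were washed in HBSS, fixed in 2% PFA for 10 min at RT, and stained with DAPI. Imaging was confocal with a 63x oil objective; probe was read on the 647 nm channel.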

[11] = molecular target: T1, human TG2; conditions: nucleophilic substrate; cited from earlier work
[12] = molecular target: T1, human TG2; conditions: oxidant; without active site occupancy; cited from earlier work

methyl-β-cyclodextrin [MβCD]
inhibition of large endocytic puncta (33mer + α2M) [1]: strong inhibition of α2M and peptide colocalization as large endocytic puncta; also recorded: abrogate the appearance of large puncta

fibronectin
endocytosis of fibronectin / effect on α2M puncta ([2]; 100 μg/mL fluorescent α2M, increasing exogenous fibronectin): dose-dependence increase in the abundance of large but not small puncta; also recorded: endocytosis of extracellular fibronectin via this pathway

AC-PQLPF-NH2
kcat ([3]; absence of α2M): 0.583 ± 0.017 s⁻¹
kcat ([3]; presence of α2M): 0.483 ± 0.017 s⁻¹
kcat ([4]; absence of α2M): 0.15 ± 0.017 s⁻¹
kcat ([4]; presence of α2M): 0.13 ± 0.017 s⁻¹
kcat ([5]; absence of α2M): 0.12 ± 0.0033 s⁻¹
kcat ([5]; presence of α2M): 0.12 ± 0.005 s⁻¹

H-LQLQPFPQPQLPYPQPQLPYPQPQLPYPQPQPF-Rink resin [SulfoCy5-native-33mer]
uptake by wild-type BMDCs [6]: take up HB230 and 33mer
uptake by wild-type BMM [7]: robustly internalized the 33mer in the presence, but not absence, of α2M
uptake by TG2-knockout BMM [8]: do not internalize 33mer

O=C1NC(=NS(=O)(=O)c2cccc3ccccc23)S/C1=C\c1ccc(Br)cc1 [Pitstop-2]
inhibition of large endocytic puncta (33mer + α2M) [1]: strong inhibition of α2M and peptide colocalization as large endocytic puncta
inhibition of large endocytic puncta (33mer + α2M) ([1]; listed as Pitstop): abrogate the appearance of large puncta
effect of Pitstop on cell surface 33mer [9]: dose-dependent reduction of cell-surface 33mer labeling

NCCCCCNC(=O)CCCC[C@@H]1SC[C@@H]2NC(=O)N[C@@H]21 [5-BP, 5-biotinamidopentylamine]
labeling/staining pattern [10]: label bound to extracellular matrix proteins (e.g., fibronectin) in a predictably fibrous pattern
labeling/staining pattern ([10]; listed as 5BP): fibrous incorporation pattern
TG2 substrate activity in words [11]: relatively weak nucleophilic substrate

O=C(N/N=C/c1cc(O)c(O)cc1O)c1cc2ccccc2cc1O [Dyno-4a]
inhibition of large endocytic puncta (33mer + α2M) [1]: strong inhibition of α2M and peptide colocalization as large endocytic puncta; also recorded: abrogate the appearance of large puncta

TG2: recombinant human transglutaminase 2
pH-dependence of TG2 catalytic activity ([3]; deamidation of Ac-PQLPF-NH2, pH 4.2-7.2, steady-state, triplicates): preserved upon acidification until at least pH 5

NCCSSCCN [cystamine, reference compound]
effect on α2M internalization (large puncta) ([2]; fluorescent α2M 100 μg/mL, CK805 10 μM, cystamine 100 μM): unable to promote rapid internalization of fluorescent α2M; also recorded: do not yield the larger puncta at saturating concentrations
TG2 inactivation mechanism in words [12]: inactivates TG2 by promoting C370-C371 disulfide bond formation

B1: RAP: potent endogenous antagonist of α2M binding to LRP-1, receptor associated protein (protein, UniProt P30533 35-357, looked up)
Alpha-2-macroglobulin …: YSREKNQPKPSPKRESGEEFRMEKLNQLWEKAQRLHLPPVRLAELHADLKIQERDELAWKKLKLDGLDEDGEKEARLIRNLNVILAKYGLDGKKDARQVTSNSLSGTQEDGLDDPRLEKLWHKAKTSGKFSGEELDKLWREFLHHKEKVHEYNVLLETLSRTEEIHENVISPSDLSDIKGSVLHSRHTELKEKLRSINQGLDRLRRVSHQGYSTEAEFEEPRVIDLWDLAQSANLTDKELEAFREELKHFEAKIEKHNHYQKQLEIAHEKLRHAESVGDGERVSRSREKHALLEGRTKELGYTVKKHLQDLSGRISRARHNEL
inhibition of large 33mer-containing puncta by LRP-1 antagonist ([1]; RAP prior to Cy5-33mer and α2M): inhibits the formation of large 33mer-containing puncta; also recorded: fully ablated the formation of large puncta

B2: TRX: recombinant human thioredoxin (protein, UniProt P10599 2-105, looked up)
Thioredoxin: VKQIESKTAFQEALDAAGDKLVVVDFSATWCGPCKMIKPFFHSLSEKYSNVIFLEVDVDDCQDVASECEVKCMPTFQFFKKGQKVGEFSGANKEKLEATINELV
dependence of probe labeling on TRX ([10]; TRX added for duration of HB230 treatment): strongly dependent

Reference: PMC9868102 (Cell chemical biology, 2023)
